Measurements reported in ChEMBL document CHEMBL1126100, “Anticancer activity in murine and human tumor cell lines of bis(platinum) complexes incorporating straight-chain aliphatic diamine linker groups” (J Med Chem, 1992).

Columns and labels:
Assay type in all cases: functional, cell-based
NCI-H520 = assay: In vitro growth inhibition by the compound was determined in human H520 tumor cell lines
In short: (§1)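 ID50 (µM) for growth inhibition of human tumor lines: HCT-8 colon adenocarcinoma and the H23, AH125 and H520 non-small cell lung carcinomas. Reported as mean ± SEM of at least four experiments, or as the average of at least two separate experiments.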

L1210 (DACH) = assay: In vitro growth inhibition by the compound was determined in cisplatin-resistant murine L1210DACH cell lines; settings: Mus musculus
In short: (§2)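 Growth inhibition of murine leukemia lines (cisplatin-resistant variants and cisplatin-sensitive L1210S, P388S) followed a published procedure, read out as ID50. Values are mean ± SEM of 3 to 17 separate experiments, or averages of at least two experiments. Each experiment's value was the mean of duplicates.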

P388PtR4 = assay: In vitro growth inhibition by the compound was determined in cisplatin-resistant murine P388PtR4 cell lines; settings: Mus musculus; in short: as §2
P388/S = assay: In vitro growth inhibition by the compound was determined in cisplatin-sensitive murine P388S cell lines; settings: Mus musculus; in short: as §2
AH125 cell line = assay: In vitro growth inhibition by the compound was determined in human AH125 tumor cell lines; in short: as §1
NCI-H23 = assay: In vitro growth inhibition by the compound was determined in human H23 tumor cell lines; in short: as §1
L1210 = assay: In vitro growth inhibition by the compound was determined in cisplatin-sensitive murine L1210S cell lines; settings: Mus musculus; in short: as §2
L1210 (PtR4) = assay: In vitro growth inhibition by the compound was determined in cisplatin-resistant murine L1210PtR4 cell lines; settings: Mus musculus; in short: as §2
HCT-8 = assay: In vitro growth inhibition by the compound was determined in human HCT-8 tumor cell lines; in short: as §1
L1210 (DDP5) = assay: In vitro growth inhibition by the compound was determined in cisplatin-resistant murine L1210DDP5 cell lines; settings: Mus musculus; in short: as §2

Row | Substance | ID50 (NCI-H520) [µM] | ID50 (L1210 (DACH)) [µM] | ID50 (P388PtR4) [µM] | ID50 (P388/S) [µM] | ID50 (AH125 cell line) [µM] | ID50 (NCI-H23) [µM] | ID50 (L1210) [µM] | ID50 (L1210 (PtR4)) [µM] | ID50 (HCT-8) [µM] | ID50 (L1210 (DDP5)) [µM]
1 | mu-(1,5-pentanediamine-N,N')bis-(aminedioato(2-)-O,O'platimum (II)) | 1.83 | 9.49 | 16 | 2.06 | 3.68 | 1.48 | 3.83 | 13 | 4.42 | 17.2
2 | 0-Hexyl-1,3-diamine-platinum 2,2-dichloride | – | 9.5 | 2.26 | 0.21 | – | – | 0.21 | 0.19 | – | 0.38
3 | CI-973 | 3.9 | 3.6 | 3.7 | 0.22 | – | 3.9 | 1.4 | 5.4 | 4.2 | 8.6
4 | mu-(1,7-Heptanediamine-N,N')bis-(cis-aminedichloroplatimum (II)) | – | 0.5 | 0.91 | 0.14 | 0.12 | 0.03 | 0.22 | 0.73 | 0.1 | 1.23
5 | CISPLATIN | 0.47 | 2.1 | 23.3 | 0.7 | 0.7 | 0.31 | 0.92 | 19.1 | 1.3 | 16.1
6 | mu-(1,7-nanodiamine-N,N')bis-(cis-aminedichloroplatimum (II)) | 0.14 | 1.6 | 3.2 | 0.21 | 0.26 | 0.056 | 0.29 | 2.2 | 0.19 | 2.8
